Source: PubChem (Johns Hopkins Ion Channel Center)
The list is not random: actives were taken first. Their share in the collection is about 3.7%.
Kir21 inh – inhibitors of mouse Kir2.1 inward-rectifier potassium channel | HEK293-Kir2.1, FluxOR thallium flux fluorescence; stronger effect = lower value | AID 1672 | B-score at 10 µM | actives 0.85% (n = 310,000);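 active = fluorescence ratio B-score at or below minus 3 SD of library scores, with starting-brightness B-score within 2 SD, cut at about -4.2 in these data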;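 also: channel flux triggered by added potassium and thallium sulfate stimulus; B-score of peak minus minimum fluorescence over baseline after thallium stimulus; more negative B-score means stronger Kir2.1 block with less thallium influx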
KCNQ1 block – inhibitors of human KCNQ1 potassium channel; P51787; CHO-K1 KCNQ1, FluxOR thallium flux fluorescence; stronger effect = higher value; B-score at 10 µM; actives 1.3% (n = 310,000);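 active = compounds whose thallium flux B-score, printed positive for inhibition, exceeds three library SD while starting fluorescence stays within three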;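 also: channel opened by potassium depolarization with thallium stimulus after 20 min compound exposure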
Target sequence (P51787 whole entry, looked up): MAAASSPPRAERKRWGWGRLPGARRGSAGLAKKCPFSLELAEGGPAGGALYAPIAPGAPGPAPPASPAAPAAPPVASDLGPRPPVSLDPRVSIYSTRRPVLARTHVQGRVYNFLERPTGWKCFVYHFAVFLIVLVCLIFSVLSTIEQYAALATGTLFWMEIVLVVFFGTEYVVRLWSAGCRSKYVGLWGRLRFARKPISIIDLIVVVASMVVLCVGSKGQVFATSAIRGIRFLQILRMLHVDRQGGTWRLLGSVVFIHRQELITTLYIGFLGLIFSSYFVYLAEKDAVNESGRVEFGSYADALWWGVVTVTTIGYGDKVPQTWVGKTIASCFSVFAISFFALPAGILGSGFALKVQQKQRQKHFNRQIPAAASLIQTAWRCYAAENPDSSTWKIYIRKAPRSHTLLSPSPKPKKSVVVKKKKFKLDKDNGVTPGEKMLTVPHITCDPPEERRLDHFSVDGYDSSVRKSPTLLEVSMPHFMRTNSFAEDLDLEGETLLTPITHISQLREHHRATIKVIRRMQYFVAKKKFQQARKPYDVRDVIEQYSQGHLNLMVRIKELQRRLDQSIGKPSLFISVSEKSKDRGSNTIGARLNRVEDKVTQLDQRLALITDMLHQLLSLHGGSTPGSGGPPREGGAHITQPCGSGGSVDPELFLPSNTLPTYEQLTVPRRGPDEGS
KCNK3 block – human KCNK3 channel inhibition, primary screen; CHO-KCNK3 thallium flux, FluxOR fluorescence; stronger effect = lower value; AID 602410; B-score at 10 µM; O14649; actives 0.84% (n = 340,000);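 active = B-score under library mean minus 4 SD, starting fluorescence ratio at most library mean plus 5 SD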;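 also: more negative B-score means stronger inhibition of thallium flux through KCNK3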
KCNQ1 pot – human KCNQ1 channel potentiation or activation; P51787; AID 2648; CHO-K1 KCNQ1, thallium flux FluxOR fluorescence; stronger effect = higher value; B-score at 10 µM; actives 0.35% (n = 310,000);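 active = fluorescence ratio B-score, a plate-corrected score, at least three library SD, with initial intensity B-score within 5 SD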
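Medium – assay buffer, equal DMSO in all wells · Material – CHO-K1 cell line with stable KCNQ1 potassium channel expression · Signal – kinetic FluxOR thallium fluorescence, 10-s 1-Hz baseline, 110-s post-stimulus read · Compound – single concentration per compound, DMSO matched to controls · Schedule – 37 °C overnight plating, 90-min dark dye load, 20-min compound pretreatment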
KCNK9 inh – human KCNK9 channel inhibition; Q9NPC2; HEK293 KCNK9, FluxOR thallium flux fluorescence; stronger effect = lower value; B-score at 10 µM; actives 1.2% (n = 310,000);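 active = ratio B-score over 3 SD below the library mean, with starting fluorescence within 5 SD of its mean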;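 also: negative B-score means less thallium flux so channel inhibition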
hERG rescue – hERG (human) protection from proarrhythmic block; Q12809; CHO-hERG, FluxOR thallium flux, dofetilide IC70 present; activation (rescue from dofetilide block), less the hit threshold, % at 10 µM; actives 0.51% (n = 310,000);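 active = activation above the mean of controls blocked by dofetilide plus 5 SD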;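 also: thallium influx through hERG after potassium depolarization seen as dye fluorescence rise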
A number is an active result; 0 = inactive; - = no result shown.

SMILES	Kir21 inh	KCNQ1 block	KCNK3 block	KCNQ1 pot	KCNK9 inh	hERG rescue
N=c1n(Cc2ccccc2Cl)c2ccccc2n1CC(O)c1ccco1 (stereo unspecified)	-5.2	0	0	0	0	0
OCC1(CCc2ccccc2)CCN(Cc2cc(Cl)ccc2O)CC1	-4.8	0	0	0	0	0
Cc1ccc(S(=O)(=O)CCC(=O)OCC(=O)c2cc(C)n(C)c2C)cc1	-	-	0	-	-	-
COc1ccc(CNC2c3ccccc3-c3ccccc32)cc1OC	-4.4	0	0	0	0	0
COc1ccc(S(=O)(=O)NN(C)c2ncc(C(F)(F)F)cc2Cl)cc1	-8	0	0	0	0	0
CC(=O)Nc1ccc(S(=O)(=O)N2CCN(C(=O)c3ncoc3-c3ccc(C)cc3)CC2)cc1	0	0	0	0	0	0
CC(CCc1ccccc1)NC(=S)NC(=O)c1ccco1 (stereo unspecified)	0	0	0	24	0	25
COC(=O)C1=C(C)Nc2nnnn2C1c1ccc(Cl)cc1Cl (stereo unspecified)	0	0	0	18	0	0
CSC1=NC(C(Cl)(Cl)Cl)N=C(c2ccccc2)N1 (stereo unspecified)	0	0	0	0	0	8.6
CC(C)C(CCNCc1ccccn1)c1ccc(Cl)cc1 (stereo unspecified)	-4.37	0	0	0	0	0
Cc1ccc(-n2nnnc2-c2ccccc2)cc1	0	0	0	0	0	0
COC(=O)/C=C1\OC(c2ccccc2)=CC1=O	-10	8	-	0	0	0
Cc1cc(C)nc(N(C#N)CCOc2ccc(Cl)cc2)n1	0	0	0	0	0	0
CCOc1cc(C(=S)N2CCOCC2)ccc1OC(=O)c1ccc(C)cc1	0	0	0	0	0	0
CC(=O)c1c(C)[nH]c(C(=O)CN2C(=O)NC3(CCCCC3)C2=O)c1C	-	-	0	-	-	-
CN(C)c1ccc(/C=C/c2cc[n+]([O-])cc2)cc1	0	0	-	0	0	0
Cc1nc(/N=C\c2ccc(N(C)C)cc2)sc1C	0	0	0	0	0	0
CC1CCN(C(=O)/C(=C/c2ccccc2Cl)c2ccccc2)CC1	0	0	0	0	-6.7	0
COc1cc(-c2nc(C(=O)NC3CCN(Cc4ccccc4)CC3)cc3c2[nH]c2ccccc23)cc(OC)c1OC	0	6	0	0	0	0
CCOc1ccc(C(CC(=O)O)NC(=O)COc2ccc3ccccc3c2)cc1OC (stereo unspecified)	0	0	0	0	0	0
CCOC(=O)C1CCN(C(=O)c2ccccc2)C(CC)C1=O (stereo unspecified)	-	-	0	-	-	-
O=C(Nc1ccc(-c2cn3c(n2)SCC3)cc1)c1ccc2c(c1)OCO2	0	0	0	0	0	0
O=C(NC(=S)NC1CCCc2ccccc21)c1ccc(F)cc1 (stereo unspecified)	0	0	0	9	0	0
CC(=O)/C(=N/Nc1ccccc1[N+](=O)[O-])N1CCCc2ccccc21	0	7	0	0	-7.1	0
O=c1[nH]c(CN2CCN(S(=O)(=O)c3ccccc3C(F)(F)F)CC2)nc2sc3c(c12)CCCC3	0	0	0	0	0	0
SMILES	Kir21 inh	KCNQ1 block	KCNK3 block	KCNQ1 pot	KCNK9 inh	hERG rescue
N#Cc1c(NC(=O)c2ccc(Cn3cc(Br)cn3)o2)sc2c1CCCCC2	0	0	0	0	0	0
O=C(OCCn1c(=S)sc2ccccc21)c1ccccc1	-	-	0	-	-	-
Cc1ccc(/C=C2\C(=O)ON=C2c2ccccc2)o1	0	0	0	0	0	0
Cc1cc(C(=O)N2CCCC(C(=O)c3ccc(Cl)cc3C)C2)no1 (stereo unspecified)	0	0	0	0	0	0
CC(C)(C)c1ccccc1NC(=O)c1c(O)c2cccc3c2n(c1=O)CC3	0	7	-	0	0	0
Cc1nn(-c2ccccc2)c(C)c1C(=O)NCc1ccccc1F	0	0	0	0	0	0
CCOc1cccc(CN2CCC(Oc3ccc(C(=O)NCc4ccccn4)cc3)CC2)c1	0	0	0	0	0	0
CSCC[C@H](NS(=O)(=O)c1ccc(C)cc1)C(=O)N1CCC(C(=O)N[C@@H](Cc2ccc(O)cc2)C(=O)O)CC1	0	0	0	0	0	0
Clc1ccc(-c2nc3cc(CN4CCCCC4)ccc3o2)cc1	0	0	0	0	0	0
COc1cccc(C(=O)NNC(=O)C(=O)Nc2ccc(OC)cc2OC)c1	0	0	0	19	0	12
CC(=O)Nc1ccc(S(=O)(=O)N(C)c2ccc(OCC(=O)OCC(=O)NCc3ccco3)cc2)cc1	0	0	0	0	0	0
CO/N=C(/CS(=O)c1ccc(Br)cc1)c1ccc(OC)cc1 (stereo unspecified)	-8.9	0	0	0	0	0
N#CC(c1ccc(Cl)cc1)c1ccc2c(C(F)(F)F)cc(C(F)(F)F)nc2n1 (stereo unspecified)	0	0	0	60	0	0
COc1cc(C)nc(NCc2ccccc2)n1	0	0	0	0	0	0
O=C(OCC(=O)N1CCN(S(=O)(=O)c2ccc(Cl)cc2)CC1)C1CC1	-	-	0	-	-	-
CSC1=C(C#N)C(CC(C)C)C2=C(CCCC2=O)N1 (stereo unspecified)	0	0	0	0	0	0
CC(C)(/C=N/O)/[N+]([O-])=C/c1ccccc1	0	7	0	0	0	0
CCN(CC)S(=O)(=O)c1cc(NC(=O)CSCc2c(C)noc2C)ccc1C	-	-	-10	-	-	-
Cc1ccc(C)c(NC(=S)NNC(=O)c2csc3c2CCCC3)c1	0	0	0	11	0	0
CC(C)S(=O)(=O)C1=NSC2=NC(=O)/C(=C\c3ccc(-c4cccc(C(=O)O)c4)o3)C(=N)N21	-	-	0	-	-	-
C/C=C/c1ccc(OCC(O)CN(C)Cc2ccc(SC)cc2)c(OC)c1 (stereo unspecified)	-11	0	0	0	0	0
CCN(CC)c1ccc(S(=O)(=O)N2CCOCC2)cc1NC(=O)Cn1nc(C)c([N+](=O)[O-])c1C	-	-	0	-	-	-
O=C(Nc1cccc(S(=O)(=O)N2CCCCC2)c1)c1ccco1	-	-	0	-	-	-
C=CCn1c(O)c(N=NC(=S)Nc2ccc(OC)cc2)c2ccccc21	-5.3	0	0	17	0	0
COc1ccc2nc(N(CCN(C)C)C(=O)c3ccc4ccccc4c3)sc2c1	0	0	0	0	0	0
COc1ccc(Cl)cc1NC(=O)COC(=O)CCNS(=O)(=O)c1cccs1	-	-	0	-	-	-
Cc1ccc2nc(/C(C#N)=C\c3ccc(N4CCOCC4)o3)[nH]c2c1	0	6	0	0	0	0
CCc1ccn2cc(-c3ccc4c(c3)OCO4)nc2c1	0	0	0	0	-7.32	0
